Data: ChEMBL document CHEMBL1153359, “Synthesis and biological evaluation of N4-(hetero)arylsulfonylquinoxalinones as HIV-1 reverse transcriptase inhibitors” (Bioorg Med Chem, 2009)

test system: Human immunodeficiency virus 1; assay: Inhibition of HIV1 replication in human 293T cells preincubated 15 mins prior to infection measured after 48 hrs postinfection by luciferase reporter gene assay; format: functional, organism-based; details: Human immunodeficiency virus 1, HEK-293T
Summary of the method: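 Pseudotyped virus was made by co-transfecting 293 cells with the env-deficient HIV-1 luciferase vector pNL4-3.luc.R-E- and a VSV-G plasmid (modified calcium phosphate method). 293ET target cells were seeded at 6 × 10⁴ per well the day before infection. Compound was added 15 min before the VSVG/HIV-1 virus, with a solvent-only control. Cells were lysed 48 h post-infection.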

Row | SMILES | IC50
1 | O=C1CN(S(=O)(=O)c2cccc3cccnc23)c2cc(F)ccc2N1 | 0.98 µM
2 | CC1C(=O)Nc2ccc(F)cc2N1S(=O)(=O)c1cccc2cccnc12 (stereo unspecified) | 7 µM
3 | CCC1C(=O)Nc2ccc(Cl)cc2N1S(=O)(=O)c1cccc2cccnc12 (stereo unspecified) | > 100 µM
4 | COC(=O)c1sccc1S(=O)(=O)N1CC(=O)Nc2ccc(Cl)cc21 | 0.83 µM
5 | COC(=O)c1sccc1S(=O)(=O)N1c2cc(Cl)ccc2NC(=O)C1C (stereo unspecified) | 0.2 µM
6 | CCC1C(=O)Nc2ccc(Cl)cc2N1S(=O)(=O)c1ccsc1C(=O)OC (stereo unspecified) | 6.3 µM
7 | COC(=O)c1sccc1S(=O)(=O)N1CC(=O)Nc2cc(C(F)(F)F)ccc21 | > 100 µM
8 | O=C1CN(S(=O)(=O)c2cccc3cccnc23)c2ccc(C(F)(F)F)cc2N1 | > 100 µM
9 | COC(=O)CC1C(=O)Nc2ccc(F)cc2N1S(=O)(=O)c1ccsc1C(=O)OC (stereo unspecified) | > 100 µM
10 | CC1C(=O)Nc2ccc(F)cc2N1S(=O)(=O)c1cc(Cl)sc1Cl (stereo unspecified) | > 100 µM
11 | CCC1C(=O)Nc2ccc(F)cc2N1S(=O)(=O)c1ccsc1C(=O)OC (stereo unspecified) | 5 µM
12 | N#Cc1cccc(S(=O)(=O)N2CC(=O)Nc3ccc(F)cc32)c1 | > 100 µM
13 | O=C1CN(S(=O)(=O)c2cccc3cccnc23)c2cc(Cl)ccc2N1 | 0.33 µM
14 | CC1C(=O)Nc2ccc(F)cc2N1S(=O)(=O)c1cccc(C#N)c1 (stereo unspecified) | 55 µM
15 | COC(=O)c1sccc1S(=O)(=O)N1CC(=O)Nc2ccc(F)cc21 | 2.02 µM
16 | COC(=O)c1sccc1S(=O)(=O)N1c2cc(F)ccc2NC(=O)C1C (stereo unspecified) | 0.2 µM
17 | CC1C(=O)Nc2ccc(Cl)cc2N1S(=O)(=O)c1cccc2cccnc12 (stereo unspecified) | 0.65 µM
18 | CC1C(=O)Nc2ccc(F)cc2N1S(=O)(=O)c1ccc([N+](=O)[O-])cc1 (stereo unspecified) | > 100 µM
19 | COC(=O)c1sccc1S(=O)(=O)N1c2cc(F)ccc2NC(=O)C1CCSC (stereo unspecified) | > 100 µM
20 | O=C1Nc2ccc(Cl)cc2[C@@](C#CC2CC2)(C(F)(F)F)O1 [EFAVIRENZ] | 0.0013 µM
21 | Cc1cn([C@H]2C[C@H](N=[N+]=[N-])[C@@H](CO)O2)c(=O)[nH]c1=O [ZIDOVUDINE] | 0.048 µM
